Screening data deposited in PubChem BioAssay by several laboratories.
MT1-MMP act inh = MT1-MMP (human) activation inhibition | P50281 | HT1080 RFP-PRO-GFP cells, GFP/RFP ratio fluorescence, overnight; percent of plate control window, DMSO zero | GFP/RFP ratio change, % at 20 µM | 360,000 compounds, 0.061% hits;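 active = GFP/RFP ratio change of at least 30% with cell ATP level not reduced by more than half and red fluorescence within 50% of control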
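Test system: HT1080 RFP-PRO-GFP cells; Benchmarks: DMSO and RFP-L50D-GFP cell wells; Timing: cells overnight before dosing, compound overnight, 37 °C, 5% CO2; Compound: one 20 µM compound dose with 1% DMSO; Read-out: GFP/RFP fluorescence ratio.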
KLK7 zymogen act = activates the human kallikrein-7 zymogen | purified proKLK7, EDANS-DABCYL substrate fluorescence; 100% is mature enzyme control, 0% vehicle | 370,000 compounds, 0.9% hits | activation, % at 7 µM | P49862;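 active = activation above the mean of all tested compounds plus 3 SD, computed per campaign excluding outliers beyond control limits, cut at about 13% in these data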
DDE Tn6 FP inh = disrupts Tn6 cyclic peptide binding to fibrin D-Dimer-E complex; P02675; Fibrin DD(E) TRITC-Tn6 fluorescence polarization displacement; inhibition, % at 8.3 µM; 370,000 compounds, 0.21% hits;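 active = inhibition above a per-campaign cutoff: mean of compounds within control limits plus 3 SD, cut at about 15% in these data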;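 note: 0% = median of all compound wells on the plate and 100% = blocking peptide control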
Target sequence (P02675 whole entry, looked up): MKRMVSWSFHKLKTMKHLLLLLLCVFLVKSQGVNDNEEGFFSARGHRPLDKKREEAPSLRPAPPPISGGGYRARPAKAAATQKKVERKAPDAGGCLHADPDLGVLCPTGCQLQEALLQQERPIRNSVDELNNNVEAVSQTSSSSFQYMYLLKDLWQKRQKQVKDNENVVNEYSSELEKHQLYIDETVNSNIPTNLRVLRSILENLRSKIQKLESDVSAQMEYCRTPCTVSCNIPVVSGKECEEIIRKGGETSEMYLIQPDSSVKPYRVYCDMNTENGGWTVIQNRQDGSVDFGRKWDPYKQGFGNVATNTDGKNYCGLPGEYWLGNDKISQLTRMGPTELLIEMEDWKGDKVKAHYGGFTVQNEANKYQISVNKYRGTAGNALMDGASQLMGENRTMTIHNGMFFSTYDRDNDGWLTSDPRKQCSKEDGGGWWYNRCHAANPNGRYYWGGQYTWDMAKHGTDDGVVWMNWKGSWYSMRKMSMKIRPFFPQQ
SKN-1 block = blocks SKN-1 activity in C. elegans. C. elegans VP596 Pgst-4::GFP/RFP ratio, acrylamide-induced, 24 h. inhibition, % at 21.8 µM. 360,000 compounds, 0.49% hits;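 active = interference check ratio from 0.5 to 1.5 plus GFP to RFP signal ratio inhibition reaching or exceeding a fixed threshold, cut at about 30% in these data, passing the limit was not always enough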
Neddylation inh = cullin neddylation inhibition. P61081+Q13564. TR-FRET cullin neddylation, biochemical. calls only at 25 µM. 360,000 compounds, 0.58% hits. AID 651699; in the data active = inhibition above about 36%
Tn7 DDE FP = DD(E)-Tn7 binding inhibition, primary FP screen. AID 720508. FP displacement of FITC-Tn7 peptide from fibrin DD(E); 0% = median of compound wells per plate. inhibition, % at 8.3 µM. 370,000 compounds, 0.13% hits;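 active = inhibition above the mean of compounds falling within the control limits plus 3 SD of them, cut at about 14% in these data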;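 note: 0% = plate median of compound wells and 100% = 10 µM Aha-Tn7 peptide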
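Also added: labelled Tn7 tracer, 0.1 µM; Assay system: human fibrin DD(E) protein; Amount: 2 µM fibrin DD(E); Schedule: 10 min compound pre-incubation, 3 h probe incubation at room temperature; Repeats: one replicate per compound; Read-out basis: percent inhibition; Measured by: fluorescence polarization of the labelled Tn7 tracer.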
KLK7 act conf = proKLK7 activation, confirmation. purified proKLK7, EDANS-DABCYL substrate fluorescence; scaled: vehicle 0, mature enzyme 100. AID 686949. 3,200 compounds, 68% hits. shares compounds with KLK7 zymogen act. activation, % at 7 µM;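 active = activation, as change over the incubation, above the mean of all tested compounds plus 3 SD, cut at about 13% in these data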
EDANS interfere = optically interferes with EDANS-DABCYL signal, flagging KLK7 hits | shares compounds with KLK7 zymogen act | EDANS-DABCYL substrate fluorescence interference, no enzyme, 4 h; solvent 0%, active enzyme control 100% | activation, % at 7 µM | 3,200 compounds, 80% hits;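 active = activation above the all-compound mean plus 3 SD, ignoring values outside control-based bounds, cut at about 4.8% in these data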;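 note: value is the 4 h activation minus the activation read at time zero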
The depositor's hits bear a star; i = inactive; x = no result given; + = active, no number. A selection: hits, their analogues and other compounds. The true share with any hit is near 2.2%.

SMILES	MT1-MMP act inh	KLK7 zymogen act	DDE Tn6 FP inh	SKN-1 block	Neddylation inh	Tn7 DDE FP	KLK7 act conf	EDANS interfere
COc1ccc(CC(=O)N[C@@H]2c3ccccc3CC[C@H]2OCc2ccccc2)cc1	-5	0	-5	4	i	0	x	x
Cc1ccc(C)c(SCC(=O)Nc2cccnc2Cl)c1	4	0	4	-18	i	-1	x	x
CC(C)OCCCn1c(=NC(=O)c2cccs2)c(C#N)cc2c(=O)n3ccccc3nc21	-5	54*	-3	-4	x	-6	68*	63*
O=C1CN(c2nc(-c3ccccc3)c3ccccc3n2)c2ccccc2N1	-7	0	-5	0	i	-7	x	x
CCc1cc(=O)oc2c3c(cc(OCC(=O)NCc4ccccn4)c12)OC(C)(C)CC3	-1	20*	-5	11	x	-10	-39	-50
COc1ccc(N(C)C(=S)Nc2ccc3nc(C)c(C)nc3c2)cc1	-1	14*	-3	-4	i	5	12	15*
c1cc(-c2cccs2)nc(-c2cccs2)c1	4	-1	0	5	i	8	x	x
COc1ccc(C(=O)N/N=C/c2ccc(OC)c(COc3ccc(F)cc3)c2)cc1	-2	-3	-10	-3	i	-1	x	x
O=C1NC(=O)c2c(NC(=O)C3CCCO3)cccc21 (stereo not drawn)	-1	-20	4	-5	i	8	x	x
O=C(N/N=C/C(Br)=C/c1ccccc1)c1cnccn1	2	-1	3	-11	i	3	x	x
CC1(Cc2ccc(Cl)c(Cl)c2)C(=O)Nc2ccc(S(=O)(=O)NC3CCCCC3)cc21 (stereo not drawn)	-21	1	2	1	i	-6	x	x
CN(C(=O)c1cc2c(=O)n3ccccc3nc2n1C)C1CCCCC1	-1	69*	-8	-1	x	-5	74*	81*
CCOc1ccc(-c2cc(C(=O)O)c3ccccc3n2)cc1	1	33*	1	-3	x	3	60*	69*
COc1ccc(/C=C/C(=O)NC(=S)NNC(=O)c2cccnc2)cc1	4	0	5	9	i	5	x	x
COc1cccc(/C=N/N2C(=O)CSC2=S)c1O	27	-2	-5	-8	i	1	x	x
O=C(Nc1ccccc1N1CCCCC1)C1=COCCO1	-7	0	-5	15	i	7	x	x
CC1=CC2=C(C=O)C(=O)C(C)(O)C(O)C2=CO1 (stereo not drawn)	1	21*	-12	20	i	-1	29*	27*
O=C(O)c1ccc(N2N=C(c3ccccc3)CC2c2ccccc2)cc1 (stereo not drawn)	6	64*	-1	13	i	3	64*	75*
CN1C(=O)c2cccc3c(S(=O)(=O)NCc4ccco4)ccc1c23	3	21*	1	1	x	0	14*	14*
c1ccc2c(c1)oc1c(NCC3CCCO3)ncnc12 (stereo not drawn)	3	1	5	17	i	3	x	x
COc1cc2c(cc1OC)C1CC(=O)C(CC(C)C)CN1CC2 (stereo not drawn)	-1	-3	0	1	i	-1	x	x
CNc1cncc(-c2ccccc2CO)n1	-3	26*	-1	0	x	7	12	15*
CCOC(=O)C1=C(C)Nc2nnnn2C1c1cccnc1 (stereo not drawn)	2	0	7	-6	i	5	x	x
Cc1cccc(-c2noc(CNC(=O)c3ccoc3C)n2)c1	-18	-1	-5	-1	i	-6	x	x
CN(C(=O)C(C)(C)C)[C@H]1C[C@H]2c3[nH]c4ccccc4c3CCN2C(=O)[C@H]1CO	-7	27*	1	11	x	2	9	9.6*
SMILES	MT1-MMP act inh	KLK7 zymogen act	DDE Tn6 FP inh	SKN-1 block	Neddylation inh	Tn7 DDE FP	KLK7 act conf	EDANS interfere
COc1ccc(C2CC(c3ccccc3)=NN2C(=O)COC(=O)c2cccc(S(=O)(=O)N(C)C)c2)cc1 (stereo not drawn)	1	-1	-11	14	i	1	x	x
CCCCn1c(CCNC(=O)CCC)nc2ccccc21	0	0	-6	-11	i	0	x	x
COc1ccc(-c2cc3ccc(OCC(=O)NCC4CCC(C(=O)O)CC4)cc3oc2=O)cc1 (stereo not drawn)	-8	64*	7	8	i	-2	54*	74*
Cc1nc2c(=O)[nH]c(=S)n(C)c2nc1C	1	1	2	10	i	3	x	x
CCN(C(=O)c1cc2c(=O)n3ccccc3nc2n1CCCOC)C1CCCCC1	0	55*	1	8	x	12	76*	78*
O=c1oc2c(CN3CCOCC3)c(O)ccc2c2c1CCC2	3	70*	8	6	x	8	68*	72*
CCN(CC)CCNC(=O)c1cc(-c2ccco2)nc2ccccc12	-3	60*	6	4	x	0	57*	73*
Cc1ccc(N(C(=O)CCC(=O)Nc2cc(C)on2)C(C(=O)NC2CCCC2)c2ccncc2)cc1 (stereo not drawn)	1	0	-1	8	i	-2	x	x
O=C(NCCNCc1cccs1)c1ccccc1F	1	0	1	5	i	3	x	x
CC1=NNC(=O)C1CCC(=O)N/N=C/c1ccc(Cl)cc1 (stereo not drawn)	-4	0	-16	7	i	0	x	x
OC[C@H]1O[C@@H](c2nc(-c3ccccc3Br)no2)[C@H](O)[C@@H]1O	-9	-1	3	-11	i	4	x	x
COCCOC(=O)c1c(N)n(CCCN2CCOCC2)c2nc3ccccc3nc12	-2	46*	0	0	x	6	75*	79*
Cn1c(=O)c2cc(NC(=S)NC3CC3)ccc2n1Cc1ccccc1	0	16*	-3	-4	x	-3	10	14*
CCOC(=O)c1[nH]c2cc3c(cc2c1NC(=O)CN1CCN(CCO)CC1)OCO3	-4	49*	-4	1	x	-2	26*	29*
CCCCN1C(=O)C(CC(=O)NC2CCCCC2)CC(C(=O)N(CC)CC)=C1C (stereo not drawn)	5	1	8	2	i	5	x	x
CN(C)c1ccc(NC(=O)Oc2ccccc2)cc1	29	0	-6	-20	i	2	x	x
CCC12CCCN3CCc4c(n(c5ccccc45)C(O)(C(=O)OC)C1)C32 (stereo not drawn)	-18	2	6	-2	i	2	x	x
